# MrgX1 agonist – agonists of human MrgX1 receptor, primary screen, HEK293 cells, Fluo-4 calcium flux; Fluo-4 calcium fluorescence, agonist mode; active compounds read high; B-score at 10 µM; 0.44% of 310,000 active;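 active means calcium response B-score plate-corrected fluorescence ratio at least 3 library SD, with starting fluorescence B-score inside 5 SD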
# Target sequence (Q96LB2 whole entry, looked up): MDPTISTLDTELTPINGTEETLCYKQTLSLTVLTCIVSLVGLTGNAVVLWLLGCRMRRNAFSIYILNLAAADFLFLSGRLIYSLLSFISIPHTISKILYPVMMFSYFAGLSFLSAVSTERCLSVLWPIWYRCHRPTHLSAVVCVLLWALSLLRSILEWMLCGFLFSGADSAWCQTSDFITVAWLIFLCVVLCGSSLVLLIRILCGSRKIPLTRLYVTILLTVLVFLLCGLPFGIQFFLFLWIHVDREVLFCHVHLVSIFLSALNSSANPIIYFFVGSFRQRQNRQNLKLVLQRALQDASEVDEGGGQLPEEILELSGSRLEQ
#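 System – MrgX1-expressing HEK293 cells · Incubation – cells plated overnight, dye loaded 0.5 h 37 °C, 0.5 h room temperature · Technique – kinetic Fluo-4 NW fluorescence of intracellular calcium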
# MrgX1 antag – antagonists of human MrgX1 receptor, primary screen, HEK293 cells, Fluo-4 calcium flux | Mas-related G-protein coupled receptor member X1 (Homo sapiens), Q96LB2 | 1.3% of 310,000 active | AID 588676, 2011 | B-score at 10 µM | BAM8-22 antagonism; active compounds read low;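 active means calcium-response B-score plate-corrected more than 3 library SD below zero, starting fluorescence within 5 deviations, no agonist response on first addition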;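 further: peak minus trough fluorescence over baseline after final BAM8-22 challenge near maximal dose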
# RGS4 block – RGS4 inhibitors, primary screen, cell-based, HEK293 M3R inducible RGS4, calcium flux | Regulator of G-protein signaling 4 (Homo sapiens), P49798 | Fluo-4 calcium flux; active compounds read high; triggered by carbachol at its EC20 | B-score at 10 µM | 0.45% of 310,000 active | AID 463165, 2010;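 active means B-score, a plate-corrected calcium signal, over three deviations above library mean, with baseline fluorescence within five deviations of library mean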;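 further: RGS4 expression induced by doxycycline in cells with stable M3 receptor; B-score is computed from the integrated fluorescence ratio over baseline after carbachol; higher B-score means a larger calcium signal and so more RGS4 inhibition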
# Target sequence (P49798 whole entry, looked up): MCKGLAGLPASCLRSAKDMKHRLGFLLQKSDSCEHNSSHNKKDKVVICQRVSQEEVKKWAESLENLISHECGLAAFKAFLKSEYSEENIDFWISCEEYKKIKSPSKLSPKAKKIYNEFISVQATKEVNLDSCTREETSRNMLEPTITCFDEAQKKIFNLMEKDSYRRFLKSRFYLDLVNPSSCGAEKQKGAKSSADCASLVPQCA
# MrgX1 allo act – positive allosteric modulators of MrgX1, primary screen, HEK293 cells, Fluo-4 calcium flux. 0.63% of 310,000 active. AID 588675, 2011. B-score at 10 µM. FDSS; active compounds read high. Mas-related G-protein coupled receptor member X1 (Homo sapiens), Q96LB2;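 active means plate-corrected calcium response at least 3 library SD above typical, normal starting fluorescence, not activating the receptor alone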;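 further: compound read alongside a low EC10 to EC30 dose of BAM8-22 agonist; peak minus trough fluorescence over baseline measured at the second addition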
# RGS4 pot – RGS4 potentiators or activators, primary screen, cell-based, HEK293 M3R inducible RGS4, calcium flux; 0.92% of 310,000 active; B-score at 10 µM; carbachol calcium flux Fluo4; active compounds read low; AID 463111, 2010;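 active means B-score of the integrated calcium signal more than 4 SD below the library mean, with starting fluorescence not abnormally high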;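 further: negative B-score means reduced calcium response which marks RGS4 activation or potentiation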
#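 System: HEK293 FlpIn-TREx cells, stable M3R, doxycycline-inducible RGS4. Timing: overnight RGS4 induction, 30 min dye load 37 °C, 20 min compound RT. Also added: carbachol, ECmax concentration. Measured by: Fluo4 fluorescence kinetic imaging of calcium. Evaluation: integrated calcium ratio converted to B score.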
# MrgX1 ant reconf – MrgX1 receptor antagonists, duplicate retest, confirmation, HEK293 cells, Fluo-4 calcium flux. shares compounds with MrgX1 antag. BAM8-22 calcium flux; active compounds read low. remaining BAM8-22 calcium response % of control (active compounds read low), % at 10 µM. 19% of 2,300 active;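 active means remaining agonist calcium response no higher than 100% minus 3 SD of agonist-only control wells, with starting fluorescence near control levels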;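 further: agonist BAM8-22 given at a near maximal EC90 to ECmax level; peak minus minimum fluorescence divided by baseline after agonist addition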
# HEK293 Ca flux – nonspecific calcium signal in parental HEK293, confirmation, counter-screen for MrgX1 antagonist project, parental HEK293 cells, Fluo-4 calcium flux | 2% of 4,000 active | Fluo-4 calcium fluorescence, FDSS | shares compounds with MrgX1 antag | fluorescence ratio F(max-min)/F0 at 10 µM;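 active means duplicate-averaged calcium fluorescence ratio at least three times the standard deviation of buffer wells, a nonspecific response in parental cells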
# HEK293 Ca counter – calcium response in parental HEK293 cells, primary screen, counter-screen for MrgX1 allosteric activator project, cell-based, Fluo-4 calcium flux, duplicate. fluorescence ratio F(max-min)/F0 at 10 µM. shares compounds with MrgX1 antag. Fluo-4 fluorescence ratio; active compounds read high. 0.4% of 4,000 active;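 active means calcium fluorescence ratio, averaged over duplicates, at least 3 SD of the buffer-well ratio, meaning a nonspecific response in receptor-free cells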;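 further: untransfected parental HEK293 lacking MrgX1 used as counterscreen for MrgX1 allosteric activators; fluorescence change taken during the second addition on a kinetic imager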
# HEK293 Ca cntr2 – calcium response in parental HEK293 cells, primary screen, counter-screen for MrgX1 agonist project, cell-based, Fluo-4 calcium flux, duplicate, agonist mode; shares compounds with MrgX1 antag; Fluo-4 calcium fluorescence (FDSS); active compounds read high; fluorescence ratio F(max-min)/F0 at 10 µM; 8.7% of 4,000 active;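 active means calcium fluorescence ratio at least three times the spread of buffer wells, meaning a non-specific response in parental cells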
# * hit, by the source's call; i = inactive; nt = not tested or not shown. Sampled rows, rich in hits. Any-hit rate of the full collection: about 3.5%.
SMILES,MrgX1 agonist,MrgX1 antag,RGS4 block,MrgX1 allo act,RGS4 pot,MrgX1 ant reconf,HEK293 Ca flux,HEK293 Ca counter,HEK293 Ca cntr2
COc1ccc(NC(=O)CSCC(=O)Nc2cc(Cl)ccc2N2CCCC2)cc1,i,i,i,i,i,nt,nt,nt,nt
Cc1c(C(=O)N2CCN(c3ncccn3)CC2)sc2nc3n(c(=O)c12)CCCC3,i,-7.4*,i,i,i,i,i,i,i
CC(=O)c1ccccc1C(=O)N(C)C1CCCN(Cc2ccccc2F)C1 (centres undefined),i,-4.85*,i,i,i,i,i,i,45.1*
Clc1cccc(N/N=C(\Cc2nc3ccccc3[nH]2)c2ccccc2)c1,i,i,i,i,i,nt,nt,nt,nt
CCCCN1CC[C@H]2C=CC[C@@H](C(=O)NCc3ccc(OC)cc3)[C@H]2C1=O,i,i,i,i,i,nt,nt,nt,nt
CCN(CC)C(=O)CSc1ncnc2c(-c3ccc(OC)cc3)nsc12,i,i,i,i,i,nt,nt,nt,nt
O=c1cc(/N=C/c2coc3cc(Br)ccc3c2=O)[nH]c(=S)[nH]1,i,i,i,i,i,nt,nt,nt,nt
CN(C(=O)CSc1nc2ccc([N+](=O)[O-])cc2s1)C1CCS(=O)(=O)C1 (centres undefined),i,i,i,i,i,nt,nt,nt,nt
Nc1nc(N2CCN(c3ccccc3)CC2)n[nH]1,i,-5.66*,i,i,i,i,i,i,i
CSC1=NCCN1C(=O)c1c(-c2ccccc2Cl)noc1C,i,-6.87*,i,i,i,i,i,i,i
CCN(CC1CCCO1)C(=O)c1cc(COc2cc(C)c(Cl)c(C)c2)on1 (centres undefined),nt,nt,i,nt,i,nt,nt,nt,nt
O=C(OCC(=O)N1CCN(C(=O)c2ccco2)CC1)c1cccc(S(=O)(=O)N2CCc3ccccc32)c1,i,i,i,i,i,nt,nt,nt,nt
COc1ccc(OC)c(Nc2c3ccccc3nc3ccccc23)c1,i,i,i,i,i,nt,nt,nt,nt
O=C(Nc1ccc(-c2ccccc2)cc1)c1ccccc1,i,i,i,i,i,nt,nt,nt,nt
CCn1c(-c2csc(-c3ccc(Cl)cc3)n2)n[nH]c1=S,i,-5.97*,i,i,i,i,i,i,i
CN(C)CC#CCC(O)(c1ccccc1)C1CCCCC1 (centres undefined),i,i,i,i,i,nt,nt,nt,nt
CC1Cc2cc(-c3csc(NC(=O)Cc4cccs4)n3)ccc2N1S(C)(=O)=O (centres undefined),i,-4.76*,i,i,i,50.4%*,i,i,i
CC(C)(C)c1ccc(C(=O)N2CCC(C(=O)NCc3ccncc3)CC2)cc1,i,-5.15*,i,i,i,i,i,i,i
CN(C(=O)c1cccc(Br)c1)C1CCS(=O)(=O)C1 (centres undefined),i,-4.54*,i,i,i,i,i,i,i
Cn1cc(S(=O)(=O)N2CCOCC2)cc1C(=O)NCc1ccccc1Cl,i,i,i,i,i,nt,nt,nt,nt
c1ccc2nc3ccccc3nc2c1,i,i,i,i,i,nt,nt,nt,nt
COc1ccc(N2CCN(C3CCCCC3NS(=O)(=O)c3ccc(Cl)cc3)CC2)cc1 (centres undefined),i,-7.57*,i,i,i,i,i,i,i
Cc1ccc(NC(=O)CCNS(=O)(=O)c2ccc3[nH]c(=O)oc3c2)cc1F,i,i,i,i,i,nt,nt,nt,nt
CCSc1nnc(NC(=O)C(CC)Oc2ccccc2)s1 (centres undefined),i,-6.62*,i,i,i,i,i,i,i
CCCNC(=O)c1cccc(NC(=O)C(C)C)c1,i,-7.27*,i,i,i,i,i,i,47.8*
SMILES,MrgX1 agonist,MrgX1 antag,RGS4 block,MrgX1 allo act,RGS4 pot,MrgX1 ant reconf,HEK293 Ca flux,HEK293 Ca counter,HEK293 Ca cntr2
O=C(CSc1nnc(-c2ccncc2)o1)N1CCCC1,i,i,i,i,i,nt,nt,nt,nt
CC(C)C(c1nnnn1C1CCCC1)N1CCCc2ccccc21 (centres undefined),i,-6.05*,i,i,i,i,i,i,i
Cc1cc(NC(=O)C2CC(=O)N(c3ccccc3)C2)no1 (centres undefined),i,-4.64*,i,i,i,84.5%*,i,i,i
CCOC(=O)c1cnn(-c2ccc(C)cc2)c1N,i,-4.69*,i,i,i,i,i,i,i
O=C(NCCc1ccccc1)c1ccc(-c2ccccc2Cl)o1,i,-4.59*,i,i,i,i,i,i,i
O=C(OCCN1C(=O)c2ccccc2C1=O)c1cccs1,i,-5.03*,i,i,i,i,i,i,i
CCO[C@@H]1OC(C(=O)Nc2ccccc2)=C[C@H](c2ccc(Br)cc2)[C@H]1CCCO,i,-10.1*,i,i,i,i,i,i,i
CC(=O)Nc1ccc2c(c1)N(C(C)=O)c1ccccc1CC2,i,-4.69*,i,i,i,82.0%*,i,i,i
C=C(C)Cn1c(=O)c2c(nc3n2CCCN3Cc2ccccc2)n(C)c1=O,i,i,i,i,i,nt,nt,nt,nt
CC(=O)Nc1ccc(Sc2ncccc2C(=O)Nc2ccc(OC(F)(F)F)cc2)cn1,i,-10*,i,i,i,i,i,i,i
